Experimental data taken from ChEMBL document CHEMBL4706563, “Triphenylethylene analogues: Design, synthesis and evaluation of antitumor activity and topoisomerase inhibitors” (Eur J Med Chem, 2020).
Active and inactive are the calls of the source. No cut-off for these calls is given here.

How the values were obtained:
[1] = test system: HT-29; assay: Antiproliferative activity against human HT29 cells assessed as growth inhibition at 10 uM relative to control; assay type: functional; details: read-out: GI
Summary of the method: (§1)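 Single-dose screen run by the US National Cancer Institute across its 60-human tumour cell line panel. Each compound was tested at one concentration. Percent growth inhibition was recorded for each cell line.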

[2] = test system: HEK293; assay: Cytotoxicity against human HEK293 cells at 10^-5 M incubated for 24 hrs by MTT assay relative to control; assay type: cell-based; details: hek293, 24 h, 10 µM
Summary of the method: (§2)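 HEK293 cells grown in low-glucose DMEM with 10% FBS, glutamine, penicillin/streptomycin at 37 °C, 5% CO2. Cells exposed to compound at 10^-4 to 10^-8 M for 24 h at 37 °C. MTT from 5 mg/mL stock added for 4 h at 37 °C in dark. Formazan dissolved in DMSO and read at 570 nm. % toxicity calculated relative to medium-only control wells. Three experiments, each in triplicate.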

[3] = test system: HEK293; assay: Cytotoxicity against human HEK293 cells at 10^-4 M incubated for 24 hrs by MTT assay relative to control; assay type: cell-based; details: hek293, 24 h, 100 µM; summary of the method: as §2
[4] = test system: SR; assay: Antiproliferative activity against human SR cells assessed as growth inhibition at 10 uM relative to control; assay type: functional; details: read-out: GI
Summary of the method: (§3)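 NCI 60 human tumour cell line panel screen. Compounds tested at a single dose and growth inhibition (%) determined for each line.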

[5] = test system: NCI-H226; assay: Antiproliferative activity against human NCI-H226 cells assessed as growth inhibition at 10 uM relative to control; assay type: functional; details: read-out: GI; summary of the method: as §1
[6] = test system: HEK293; assay: Cytotoxicity against human HEK293 cells at 10^-8 M incubated for 24 hrs by MTT assay relative to control; assay type: cell-based; details: hek293, 24 h, 0.01 µM; summary of the method: as §2
[7] = test system: T47D; assay: Antiproliferative activity against human T47D cells assessed as growth inhibition at 10 uM relative to control; assay type: functional; summary of the method: as §3
[8] = test system: A498; assay: Antiproliferative activity against human A498 cells assessed as growth inhibition at 10 uM relative to control; assay type: functional; details: read-out: GI; summary of the method: as §1
[9] = test system: HEK293; assay: Cytotoxicity against human HEK293 cells at 10^-6 M incubated for 24 hrs by MTT assay relative to control; assay type: cell-based; details: hek293, 24 h, 1 µM; summary of the method: as §2
[10] = test system: CCRF-CEM; assay: Antiproliferative activity against human CCRF-CEM cells assessed as growth inhibition at 10 uM relative to control; assay type: functional; details: read-out: GI; summary of the method: as §1
[11] = test system: SK-MEL-28; assay: Antiproliferative activity against human SK-MEL-28 cells assessed as growth inhibition at 10 uM relative to control; assay type: functional; details: read-out: GI; summary of the method: as §3
[12] = test system: Malme-3M; assay: Antiproliferative activity against human Malme-3M cells assessed as growth inhibition at 10 uM relative to control; assay type: functional; details: read-out: GI; summary of the method: as §1
[13] = test system: SNB-19; assay: Antiproliferative activity against human SNB-19 cells assessed as growth inhibition at 10 uM relative to control; assay type: functional; details: read-out: GI; summary of the method: as §3
[14] = test system: HEK293; assay: Cytotoxicity against human HEK293 cells at 100 uM incubated for 24 hrs by MTT assay relative to control; assay type: cell-based; details: hek293, 24 h; summary of the method: as §2
[15] = test system: MOLT-4; assay: Antiproliferative activity against human MOLT-4 cells assessed as growth inhibition at 10 uM relative to control; assay type: functional; details: read-out: GI; summary of the method: as §1
[16] = Antiproliferative activity against human Melanoma cells; assay type: functional; details: Melanoma cell line
[17] = test system: UO-31; assay: Antiproliferative activity against human UO-31 cells assessed as growth inhibition at 10 uM relative to control; assay type: functional; details: read-out: GI; summary of the method: as §3
[18] = test system: MDA-MB-435; assay: Antiproliferative activity against human MDA-MB-435 cells assessed as growth inhibition at 10 uM relative to control; assay type: functional; details: read-out: GI; summary of the method: as §1
[19] = test system: K562; assay: Antiproliferative activity against human K562 cells assessed as growth inhibition at 10 uM relative to control; assay type: functional; summary of the method: as §1
[20] = test system: OVCAR-4; assay: Antiproliferative activity against human OVCAR-4 cells assessed as growth inhibition at 10 uM relative to control; assay type: functional; details: read-out: GI; summary of the method: as §1
[21] = test system: KM12; assay: Antiproliferative activity against human KM12 cells assessed as growth inhibition at 10 uM relative to control; assay type: functional; details: read-out: GI; summary of the method: as §1
[22] = Antiproliferative activity against human ovarian cancer cells; assay type: functional; details: Ovarian cancer cell line; for CC50: read-out: LC50 (the source's name)
[23] = test system: RPMI-8226; assay: Antiproliferative activity against human RPMI-8226 cells assessed as growth inhibition at 10 uM relative to control; assay type: functional; details: read-out: GI; summary of the method: as §1
[24] = test system: SN12C; assay: Antiproliferative activity against human SN12C cells assessed as growth inhibition at 10 uM relative to control; assay type: functional; details: read-out: GI; summary of the method: as §3
[25] = test system: HEK293; assay: Cytotoxicity against human HEK293 cells at 10^-7 M incubated for 24 hrs by MTT assay relative to control; assay type: cell-based; details: hek293, 24 h, 0.1 µM; summary of the method: as §2
[26] = test system: SF-268; assay: Antiproliferative activity against human SF-268 cells assessed as growth inhibition at 10 uM relative to control; assay type: functional; details: read-out: GI; summary of the method: as §1

| SMILES | inhibition of growth at 10 µM [1] | inhibition of growth at 10 µM [4] | inhibition of growth at 10 µM [5] | inhibition of growth at 10 µM [8] | inhibition of growth at 10 µM [10] | inhibition of growth at 10 µM [11] | inhibition of growth at 10 µM [12] | inhibition of growth at 10 µM [13] | inhibition of growth at 10 µM [15] | GI50 [16] | TGI [16] | inhibition of growth at 10 µM [17] | inhibition of growth at 10 µM [18] | inhibition of growth at 10 µM [20] | inhibition of growth at 10 µM [21] | GI50 [22] | TGI [22] | CC50 [22] | inhibition of growth at 10 µM [23] | inhibition of growth at 10 µM [24] | also measured |
| --- | --- | --- | --- | --- | --- | --- | --- | --- | --- | --- | --- | --- | --- | --- | --- | --- | --- | --- | --- | --- | --- |
| C/C(=C(/c1ccccc1)c1ccc(OCC(O)CNCCN2CCOCC2)cc1)c1ccccc1 (configuration not stated) | 96.8% | 99.3% | 3.88% | 20.1% | 43.5% | -86.2% | -71.7% | 8.8% | 59% | 1.87 µM | 3.74 µM | 30.8% | -63.8% | 29.8% | 45.7% | 5.2 µM | 16.3 µM | 45.8 µM | 79.8% | 23.9% | Activity [2]: 13.73%; Activity [3]: 15.82%; Activity [6]: 4.74%; inhibition of growth at 10 µM ([7]; read-out: GI): 10.7%; Activity [9]: 7.04%; Activity [14]: 20%; LC50 [16]: 8.55 µM; inhibition of growth at 10 µM ([19]; read-out: GI): 97.6%; Activity [25]: 5.43% |
| CC/C(=C(\c1ccccc1)c1ccc(OCCN(C)C)cc1)c1ccccc1 [TAMOXIFEN] | -11.2% | -18.9% | 7.5% | 35.9% | 65.4% | 88.7% | -67.5% | 47.4% | 66.7% | 2.03 µM | 5.49 µM | 59.7% | 62.2% | 53.7% | 75% | 4.7 µM | 11.9 µM | 2.78 µM | -28.3% | 52.3% | growth inhibition (GI) [7]: inactive; inhibition of growth at 10 µM [26]: 43.3%; growth inhibition (GI) [19]: inactive |
